Results from ChEMBL document CHEMBL4196210, “Depsipeptides Featuring a Neutral P1 Are Potent Inhibitors of Kallikrein-Related Peptidase 6 with On-Target Cellular Activity” (J Med Chem, 2018).
pIC50, pKi: −log10 of the molar value. Active and inactive are the calls of the source. No cut-off for these calls is given here.

Tests used:
Trypsin = Trypsin (Homo sapiens, UniProt P07477+P07478+P35030); test: Inhibition of trypsin (unknown origin) pre-incubated for 30 mins before N-Boc-FSR-AMC substrate addition and measured after 30 mins; type: protein assay
Prothrombin = Prothrombin (Homo sapiens, UniProt P00734); test: Inhibition of thrombin (unknown origin) pre-incubated for 30 mins before N-Boc-FSR-AMC substrate addition and measured after 30 mins
In short: (§1)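 Inhibitor (1:2 or 1:3 dilutions) or 2% DMSO for 30 min at rt, then N-Boc-FSR-AMC at 20 µM final. Fluorescence (ex 350/em 440) read every 60 s for 30 min. Slopes normalized to DMSO for dose-response; triplicates.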

Coagulation factor X = Coagulation factor X (Homo sapiens, UniProt P00742); test: Inhibition of factor 10a (unknown origin) pre-incubated for 30 mins before N-Boc-FSR-AMC substrate addition and measured after 30 mins; in short: as §1
Coagulation factor X, sequence (P00742 41-179 limits assumed): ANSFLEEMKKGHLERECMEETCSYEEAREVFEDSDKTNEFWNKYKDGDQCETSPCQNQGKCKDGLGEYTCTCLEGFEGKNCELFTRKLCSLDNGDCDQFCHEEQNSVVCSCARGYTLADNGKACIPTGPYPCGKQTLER
Coagulation factor X, sequence (P00742 235-488 limits assumed): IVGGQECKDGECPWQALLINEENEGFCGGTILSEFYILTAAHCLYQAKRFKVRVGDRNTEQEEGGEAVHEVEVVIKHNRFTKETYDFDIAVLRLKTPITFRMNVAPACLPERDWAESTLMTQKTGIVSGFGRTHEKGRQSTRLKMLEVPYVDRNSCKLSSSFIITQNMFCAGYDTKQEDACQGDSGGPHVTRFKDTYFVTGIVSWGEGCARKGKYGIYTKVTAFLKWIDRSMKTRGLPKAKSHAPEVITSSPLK

Kallikrein-6 [1] = target: T1, Kallikrein-6 (Homo sapiens, UniProt Q92876); test: Inhibition of human KLK6 expressed in baculovirus/insect cell line system using Abz-KLRSSKQ-EDDnp substrate
Kallikrein-6 [2] = target: T1, Kallikrein-6; test: Inhibition of KLK6 in human FaDu cells assessed as reduction in cell proliferation at 300 nM incubated for 48 hrs by BrdU incorporation assay; type: cell-based
In short: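 FaDu cells treated daily for 48 h. Proliferation read as BrdU incorporation; average of 5 independent experiments ± standard deviation.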

[3] = Stability in DMEM supplemented with 10% (v/v) fetal bovine serum at 10 uM at 37 degC assessed as half life by HPLC-MS method; type: physicochemical; conditions: cattle, DMEM with 10% (v/v) fetal bovine serum
In short: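 Compound at 10 µM (0.2% DMSO) in DMEM with 10% FBS, 2 mM L-glutamine and 1% penicillin/streptomycin, plus 10 µM triazole internal standard, held at 37 °C. Sampled hourly to 10 h, then at 24 h, by HPLC-MS in SIM mode for parent and hydrolysis product.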

Kallikrein-5 = target: T2, Kallikrein-5 (Homo sapiens, UniProt Q9Y337); test: Inhibition of KLK5 (unknown origin) expressed in Pichia pastoris pre-incubated for 10 mins before Boc-ValProArg-AMC substrate addition and measured after 30 mins by fluorescence based assay
T2 sequence (Q9Y337 whole entry): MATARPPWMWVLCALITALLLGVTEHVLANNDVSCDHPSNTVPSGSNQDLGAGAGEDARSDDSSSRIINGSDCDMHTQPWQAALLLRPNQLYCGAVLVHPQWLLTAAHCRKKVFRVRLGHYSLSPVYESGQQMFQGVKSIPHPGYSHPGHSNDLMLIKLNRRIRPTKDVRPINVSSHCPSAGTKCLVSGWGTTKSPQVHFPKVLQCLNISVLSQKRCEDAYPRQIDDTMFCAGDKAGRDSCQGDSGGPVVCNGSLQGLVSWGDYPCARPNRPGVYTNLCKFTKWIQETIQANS

Kallikrein-7 = Kallikrein-7 (Homo sapiens, UniProt P49862); test: Inhibition of KLK7 (unknown origin) expressed in Pichia pastoris pre-incubated for 10 mins before Leu-Leu-Val-Tyr-AMC substrate addition and measured after 30 mins by fluorescence based assay
Kallikrein-7, sequence (P49862 whole entry): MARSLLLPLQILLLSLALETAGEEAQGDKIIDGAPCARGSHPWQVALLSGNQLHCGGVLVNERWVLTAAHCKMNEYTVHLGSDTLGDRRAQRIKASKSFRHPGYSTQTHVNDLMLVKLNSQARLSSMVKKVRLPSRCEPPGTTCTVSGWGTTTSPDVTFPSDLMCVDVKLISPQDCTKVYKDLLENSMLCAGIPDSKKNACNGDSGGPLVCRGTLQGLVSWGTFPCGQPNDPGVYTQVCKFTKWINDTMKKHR
In short: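 KLK7 at 33 nM final in 100 mM phosphate, 0.01% Tween-20, pH 8.5, with inhibitor (1:3 dilutions) or 2% DMSO for 10 min at rt. Reaction started with Leu-Leu-Val-Tyr-AMC at 500 µM final. Fluorescence (ex 380/em 460) read every 60 s for 30 min. Triplicates.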

Kallikrein-8 = target: T3, Kallikrein-8 (Homo sapiens, UniProt O60259); test: Inhibition of KLK8 (unknown origin) expressed in Pichia pastoris pre-incubated for 10 mins before Boc-ValProArg-AMC substrate addition and measured after 30 mins by fluorescence based assay
T3 sequence (O60259 whole entry): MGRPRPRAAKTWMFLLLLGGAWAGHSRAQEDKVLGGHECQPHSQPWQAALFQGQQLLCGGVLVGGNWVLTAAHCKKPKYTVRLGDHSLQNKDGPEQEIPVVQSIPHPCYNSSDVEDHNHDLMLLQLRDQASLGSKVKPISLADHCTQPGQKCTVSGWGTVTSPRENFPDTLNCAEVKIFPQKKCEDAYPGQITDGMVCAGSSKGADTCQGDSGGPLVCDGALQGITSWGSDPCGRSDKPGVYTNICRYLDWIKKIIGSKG

Kallikrein-13 = target: T4, Kallikrein-13 (Homo sapiens, UniProt Q9UKR3); test: Inhibition of KLK13 (unknown origin) expressed in Pichia pastoris pre-incubated for 10 mins before Boc-ValProArg-AMC substrate addition and measured after 30 mins by fluorescence based assay
T4 sequence (Q9UKR3 whole entry): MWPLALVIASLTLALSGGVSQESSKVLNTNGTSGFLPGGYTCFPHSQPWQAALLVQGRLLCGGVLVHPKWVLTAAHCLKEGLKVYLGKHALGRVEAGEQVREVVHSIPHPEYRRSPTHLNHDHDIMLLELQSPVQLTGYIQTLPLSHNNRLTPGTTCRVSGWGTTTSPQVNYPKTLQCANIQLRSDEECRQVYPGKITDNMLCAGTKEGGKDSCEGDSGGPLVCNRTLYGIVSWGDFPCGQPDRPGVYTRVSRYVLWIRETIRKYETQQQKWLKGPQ

Kallikrein-14 = target: T5, Kallikrein-14 (Homo sapiens, UniProt Q9P0G3); test: Inhibition of KLK14 (unknown origin) expressed in Pichia pastoris pre-incubated for 10 mins before Boc-ValProArg-AMC substrate addition and measured after 30 mins by fluorescence based assay
T5 sequence (Q9P0G3 whole entry): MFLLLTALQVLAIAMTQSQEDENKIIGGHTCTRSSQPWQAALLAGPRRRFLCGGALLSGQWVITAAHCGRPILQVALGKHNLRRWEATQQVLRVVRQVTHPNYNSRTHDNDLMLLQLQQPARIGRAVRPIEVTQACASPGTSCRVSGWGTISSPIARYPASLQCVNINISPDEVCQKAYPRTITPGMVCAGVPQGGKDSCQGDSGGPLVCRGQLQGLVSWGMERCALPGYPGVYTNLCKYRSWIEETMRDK

Kallikrein-6 [4] = target: T1, Kallikrein-6; test: Inhibition of recombinant human KLK6 assessed as Kinact/Ki ratio using Boc-QAR-AMC substrate

| Structure (SMILES) | IC50 (Trypsin) [µM] | pIC50 (Trypsin) | other results |
| --- | --- | --- | --- |
| NCc1ccc(NC(=O)c2c([O-])ccc[n+]2Cc2nccn2Cc2ccccc2)cc1 | 0.18 | – | pIC50 (Prothrombin): < 4.30; pIC50 (Coagulation factor X): < 4.30 |
| Cc1nn(-c2ccccc2)cc1NC(=O)CNC(=O)Cc1c(C)[nH]c2ccccc12 | > 200 | – | – |
| Cc1nn(-c2ccccc2)c(C)c1NC(=O)COC(=O)Cc1c(C)[nH]c2cccc(Cl)c12 | > 200 | – | – |
| Cc1nn(-c2ccccc2)c(C)c1NC(=O)COC(=O)Cc1c(C)n(C)c2ccccc12 | > 200 | – | – |
| C#Cc1ccc2[nH]c(C)c(CC(=O)OCC(=O)Nc3c(C)nn(-c4ccccc4)c3C)c2c1 | 26 | – | – |
| CC(C)C[C@H](NC(=O)[C@H](CCCNC(=N)N)NC(=O)c1ccc(Cl)cc1)C(N)=O | – | – | pKi (Kallikrein-6 [1]): 5.82 |
| Cc1nn(-c2ccccc2)c(C)c1NC(=O)COC(=O)Nc1c(C)[nH]c2ccccc12 | – | – | Activity (Kallikrein-6 [2]): inactive |
| Cc1nn(-c2ccccc2)c(C)c1NC(=O)COC(=O)Cc1c(C)[nH]c2ccc(C(=N)N)cc12 | 19 | – | – |
| C#Cc1[nH]c2ccccc2c1CC(=O)OCC(=O)Nc1c(C)nn(-c2ccccc2)c1C | > 200 | – | – |
| Cc1[nH]c2ccccc2c1CC(=O)NCC(=O)Nc1cnn(-c2ccccc2)c1C | 34 | – | – |
| Cc1nn(-c2ccccc2)c(C)c1NC(=O)COC(=O)Cc1ccccc1 | > 200 | – | pIC50 (Prothrombin): < 3.70; pIC50 (Coagulation factor X): < 3.70 |
| Cc1nn(-c2ccccc2)c(C)c1NC(=O)COC(=O)CCc1c(C)[nH]c2ccccc12 | > 200 | – | – |
| Cc1[nH]c2cccnc2c1CC(=O)NCC(=O)Nc1onc(-c2ccccc2)c1C | 50 | – | – |
| Cc1nn(-c2ccccc2)c(C)c1NC(=O)COC(=O)C(C)(C)c1c(C)[nH]c2ccccc12 | > 200 | – | – |
| Cc1nn(C)c(C)c1NC(=O)CNC(=O)Cc1c(C)[nH]c2cccnc12 | > 50 | – | – |
| Cc1nn(-c2ccccc2)c(C)c1NC(=O)COC(=O)c1c(C)[nH]c2ccccc12 | > 200 | – | – |
| Cc1nn(-c2ccccc2)c(C)c1NC(=O)COC(=O)C(C)c1c(C)[nH]c2ccccc12 (centres undefined) | > 200 | – | half-life at 10 µM [3]: 912 min |
| Cc1nn(-c2ccccc2)c(C)c1NC(=O)COC(=O)Cc1c(C)[nH]c2ccc(Cl)cc12 | 34 | – | – |
| Cc1nn(-c2ccccc2)c(C)c1NC(=O)COC(=O)Cc1c(C)[nH]c2cccnc12 | 61 | – | – |
| Cc1nn(-c2ccccc2)c(C)c1NC(=O)COC(=O)Cc1c(C)[nH]c2cc(C(=N)N)ccc12 | < 0.001 | – | pIC50 (Kallikrein-5): 6.89; pIC50 (Kallikrein-7): < 6.30; pIC50 (Kallikrein-8): 6.68; pIC50 (Kallikrein-13): < 6.30; pIC50 (Kallikrein-14): 8.10; half-life at 10 µM [3]: 79.2 min |
| Cc1[nH]c2ccccc2c1CC(=O)OCC(=O)Nc1ccc(N2CCOCC2)cc1 | > 200 | – | – |

| Structure (SMILES) | IC50 (Trypsin) [µM] | pIC50 (Trypsin) | other results |
| --- | --- | --- | --- |
| Cc1nn(-c2ccccc2)c(C)c1NC(=O)CCOC(=O)Cc1c(C)[nH]c2ccccc12 | > 200 | – | – |
| Cc1nn(-c2ccccc2)c(C)c1NC(=O)COC(=O)Cc1c(C)[nH]c2ccncc12 | 25 | – | – |
| Cc1[nH]c2ccccc2c1CC(=O)OCC(=O)Nc1cncnc1 | > 200 | – | – |
| Cc1nn(-c2ccccc2)c(C)c1NC(=O)COC(=O)Cn1c(C)cc2ccccc21 | – | 4.15 to 4.42 | pIC50 (Prothrombin): < 3.70; pIC50 (Coagulation factor X): < 3.70; half-life at 10 µM [3]: 33.6 min |
| Cc1nn(-c2ccccc2)c(C)c1NC(=O)CNC(=O)Cc1c(C)[nH]c2cc(C(=N)N)ccc12 | 2.5 | – | – |
| C#Cc1cccc2[nH]c(C)c(CC(=O)OCC(=O)Nc3c(C)nn(-c4ccccc4)c3C)c12 | > 50 | – | – |
| Cc1nn(-c2ccccc2)c(C)c1NC(=O)C(NC(=O)Cc1c(C)[nH]c2ccccc12)C(F)(F)F (centres undefined) | > 200 | – | – |
| Cc1nn(-c2ccccc2)c(C)c1NC(=O)COC(=O)Cn1cnc2ccccc2c1=O | > 200 | – | pIC50 (Prothrombin): < 3.70; pIC50 (Coagulation factor X): < 3.70 |
| Cc1nn(-c2ccccc2)c(C)c1NC(=O)COC(=O)Cc1c(C)[nH]c2cnccc12 | 0.33 | – | – |
| Cc1nn(-c2ccccc2)c(C)c1NC(=O)COC(=O)Cc1c[nH]c2ccccc12 | 150 | – | half-life at 10 µM [3]: 27 min |
| Cc1nn(-c2ccccc2)c(C)c1NC(=O)COC(=O)C(c1c(C)[nH]c2ccccc12)C(F)(F)F (centres undefined) | > 200 | – | – |
| Cc1nn(-c2ccccc2)c(C)c1NC(=O)COC(=O)Cc1c(C)[nH]c2ncccc12 | > 200 | – | – |
| Cc1nn(-c2ccccc2)c(C)c1NC(=O)C(OC(=O)C(C)c1c(C)[nH]c2ccccc12)C(F)(F)F (centres undefined) | 61 | – | half-life at 10 µM [3]: 101 min |
| Cc1nn(-c2ccccc2)c(C)c1NC(=O)COC(=O)Cn1c(C)csc1=O | > 200 | – | pIC50 (Prothrombin): < 3.70; pIC50 (Coagulation factor X): < 3.70 |
| Cc1nn(-c2ccccc2)c(C)c1NC(=O)COC(=O)Cn1c(C)nc2ccccc21 | > 200 | – | – |
| Cc1nn(-c2ccccc2)c(C)c1NC(=O)COC(=O)Cc1c(C(C)C)[nH]c2ccccc12 | > 200 | – | – |
| C#Cc1ccc2c(CC(=O)OCC(=O)Nc3c(C)nn(-c4ccccc4)c3C)c(C)[nH]c2c1 | 24 | – | – |
| Cc1nn(-c2ccccc2)c(C)c1NC(=O)C(OC(=O)Cc1c(C)[nH]c2ccccc12)C(F)(F)F (centres undefined) | 0.38 | – | half-life at 10 µM [3]: 25.5 min |
| O=C(Oc1cc(Cl)ccc1Cl)c1cc2cc(Cl)ccc2oc1=O | – | – | Ratio (Kallikrein-6 [4]): 131 M⁻¹ s⁻¹ |
| Cc1nn(-c2ccccc2)c(C)c1NC(=O)COC(=O)Cn1c(=O)oc2ccccc21 | 190 | – | pIC50 (Prothrombin): < 3.70; pIC50 (Coagulation factor X): < 3.70 |
